The source of these data is article PMC7313255 (Biology of Reproduction, 2020).

Values joined by “and” are separate entries in the source; they are usually repeats but may differ in a detail not shown here. Equal values may be shown once. Where a name gives a salt, the structure may show the parent alone. Read-outs that look alike come from different tables or passages of the source. Positions of bridges follow the written chain, without caps; N, C: chain ends. Non-standard residues stand in square brackets, D forms with d. Residues, ends and D or L forms follow the SMILES beside them. Orn = NCCC[C@H](N)C(=O)O; Mpa = O=C(O)CCS

The format of data set [1] is in vitro ADME, human. The gist of the method:
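Term placentas (39–41 weeks, no chorioamnionitis) perfused ex vivo as double-sided open cotyledon at 36.5 °C; fetal flow 2 mL/min, maternal 10 mL/min. Test compound 1.2 µM (1 µg/mL) in perfusate with antipyrine 531 µM co-infused. Fetal venous samples at 1–120 min; Evans blue integrity check. LC-MS/MS for test compound, spectrophotometry for antipyrine; trapezoidal AUC ratio; mean ± SD.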

The conditions of data set [2]: cited from earlier work.
Data set [3] concerns the target cloned human V1AR. As to conditions: read-out: Ki (affinity), cloned human V1AR; two literature values; cited from earlier work.
The conditions of data set [4]: sheep, epitheliochoral placenta; cited from earlier work.
Data set [5] can be described thus: Placental transfer in rabbits. Conditions: rabbit. It counts as in vivo, New Zealand white rabbits. The gist of the method:
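Pregnant rabbits (5–6 months, 3.0–4.4 kg) given the radiolabelled test compound by ear-vein bolus daily on gestation days 24–30: mean 3.01 mg/kg, 522 kBq/kg, in 0.9% saline. Three dams per time point killed by barbiturate at 10 min, 1, 3 and 10 h after dosing. Maternal ear-artery blood taken; from one fetus per sex, cardiac blood and tissues taken. Liquid scintillation counting; levels expressed as % of maternal peak.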

A short description of data set [6]: Placental transfer in cynomolgus monkeys. It counts as in vivo, cynomolgus monkeys (Macaca fascicularis). As to conditions: cynomolgus monkey. The gist of the method: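 Three pregnant monkeys, gestation day 150 ± 1. Test compound infused intravenously (saphenous vein) over 2 h to 300 µg/kg in 5 mL/kg, from a 10 mg/mL stock in 0.04 M acetate pH 4.3 diluted in saline. Maternal brachial plasma taken pre-dose, 1 and 2 h. Umbilical venous plasma and amniotic fluid taken at C-section under ketamine/xylazine. Plasma measured by RIA, amniotic fluid by LC-MS/MS; paired t-test.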

The nature of data set [7]: quantitative whole-body autoradiography. It counts as in vivo. Conditions: rat; all sampling times; limit of quantitation 40 pmoles/g; unpublished data.
Data set [8] in a line: quantitative whole-body autoradiography. Conditions: marmoset; normally below the limit of quantification; unpublished data. It counts as in vivo.
Data set [9] deals with vasopressin-induced contractions of isolated term-pregnant human myometrium. Conditions: cited from earlier work.
Data set [10] relates to oxytocin-induced uterine contractions. Conditions: cited from earlier work.
For data set [11] the following is noted: cited from earlier work. This is another data set of the same source.
The conditions of data set [12]: up to 2.5 mg barusiban/kg body weight/day from day 85 of gestation until delivery; cited from earlier work.

Regarding `Cc1cc(=O)n(-c2ccccc2)n1C` [antipyrine, reference compound], the “transfer of antipyrine relative to barusiban” value in [1] (human placental single cotyledon, comparator) is “approximately three times greater”.
As for `O=S(=O)([O-])[O-].[Mg+2]` [MgSO4], in data set [2] (in humans), the placental transfer entry is listed as “up to 100%”.
Regarding `CC(NCCc1ccc(O)cc1)C(O)c1ccc(O)cc1` (centres unmarked) [ritodrine hydrochloride], the placental transfer is reported as 70% in data set [2] (in humans, long-term treatment) and 26% in data set [2] (in humans, short-term treatment).
One may read the Ki as the dissociation constant of the complex between target and ligand, obtained from inhibition or displacement. Turning to `CCOc1ccc(C[C@H]2NC(=O)CCSSC[C@@H](C(=O)N3CCC[C@H]3C(=O)N[C@@H](CCCN)C(=O)NCC(N)=O)NC(=O)[C@H](CC(N)=O)NC(=O)[C@H]([C@@H](C)O)NC(=O)[C@H]([C@@H](C)CC)NC2=O)cc1` [atosiban] ([Mpa][dY](Et)ITNCP[Orn]G-NH2; disulfide 1-6 (inferred); C-terminus assumed), in data set [3], the Ki was 3.5 nM and 4.7 nM. Also, the placental transfer entry is given as “could not be detected” in data set [4] and 12% in [2] (in vivo, pregnant women at term).
With `CC[C@@H](C)[C@@H]1NC(=O)[C@H]([C@@H](C)CC)NC(=O)[C@@H](Cc2c[nH]c3ccccc23)NC(=O)CCSCC[C@@H](C(=O)N(C)[C@H](CO)CCCN)NC(=O)[C@H](CC(N)=O)NC1=O` [barusiban], the “barusiban level in other fetal tissues as % of the maternal blood” value in [5] (10 min post-dose, or less than LLOQ) is below 1%. Besides, in data set [5] (1 h post-dose, or less than LLOQ), the “barusiban in most fetal tissue samples as % of the maternal peak blood level” value is on record as “less than 1%”. In [5] (1 h post-dose), the “fetal blood barusiban as % of that after 10 min” value was 79.3%, the “fetal blood barusiban as % of the peak maternal level” value came out at 4.2%, the “fetal plasma barusiban as % of the peak maternal level” value amounted to 5.0% and the “maternal blood barusiban as % of the maximum level” value is 32.8%. Also, the “maternal plasma barusiban as % of the maximum level” value in data set [5] (1 h post-dose) stood at 35.2%. Further, in [5] (3 h post-dose), the “maternal blood barusiban as % of its maximum level” value is listed as 6.1% and the “maternal plasma barusiban as % of its maximum level” value is recorded as 7.9%. In [5] (10 h post-dose, one adrenal), the “fetal adrenal barusiban as % of the maximal maternal blood level” value came to 12.0%. The “barusiban in all other fetal tissues as % of peak maternal blood level” value in data set [5] (10 h post-dose, or less than LLOQ) is listed as “less than 1%”. Moreover, in data set [5] (10 h post-dose), the “amniotic fluid barusiban as % of the maximal maternal blood level” value is reported as 5.7%, the “fetal blood barusiban as % of initial maternal level” value is recorded as “less than 2%”, the “fetal plasma barusiban as % of initial maternal level” value is listed as “less than 3%” and the “maternal blood barusiban as % of the first determination” value is “less than 1%”. The “maternal plasma barusiban as % of the first determination” value in [5] (10 h post-dose) was “less than 2%”. Also, the “increase of maternal plasma barusiban from 1 h to 2 h” value in [6] (individual values of two animals) is 40.4% and 54.6%. For the same compound, the “mean amniotic barusiban at C-section as % of the maternal plasma after 2 h” value in data set [6] (iv infusion 2 h to 300 μg/kg, n = 3) was found to be 1.9%. The “decrease of maternal plasma barusiban from 1 h to 2 h” value in data set [6] (third animal) amounted to 5.0%. For the same compound, the “AUC ratio of barusiban to antipyrine” value in [1] (ex vivo perfused human cotyledon, mean of ratios ± SD, n = 13, SD) came to 36 ± 11%. Also, in [7], the “barusiban in the fetuses (QWBA)” value is below 40 pmol/g. Further, the “radioactivity in fetal brain (QWBA)” value in data set [8] is below 12 pmoles/g tissue. Further, the “effect on vasopressin-induced contractions” value in [9] is “practically no effect”. The “reduction of induced uterine contractions compared with fenoterol” value in [10] (cynomolgus monkey) is on record as “more effective than fenoterol”. Besides, in [10] (pregnant cynomolgus monkey, action also longer lasting), the “reduction of oxytocin-induced uterine contractions compared with atosiban” value is “more potent”. For the same compound, in [11] (Phase II clinical trial), the “effect over the placebo group (women who did not deliver within 48 h)” value is recorded as “did not demonstrate a statistically significant effect”. For the same compound, in [11] (clinical study, did not differ from placebo), the “fetal and neonatal adverse events with maternal barusiban” value was “very low level of fetal and neonatal adverse events”. Moreover, the “effects in the mother or offspring” value in data set [12] is “no barusiban-related effects”.
